In PubChem BioAssay AID463192 (Sanford-Burnham Center for Chemical Genomics, 2010):
Calls of active or inactive are those of the source.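 How the source made its calls: active means membrane recruitment of a green fluorescent kinase sensor scored by eye at 30% or more; inactive means the rest.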

Target: G-protein coupled receptor 55 (Homo sapiens) (UniProt Q9Y2T6)
Experiment: GPR55 agonists inducing PKCbII-GFP membrane recruitment, SAR follow-up, imaging, HEK293 (AID 463192)
How it was run: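 Assay system: HEK293 cells transiently expressing wild-type human GPR55 and PKC βII-GFP biosensor / Buffer or medium: serum-free MEM / Compound dosing: four-point compound series, 10 nM to 10 µM final, duplicate / Timing: 15 min compound exposure at 37 °C / Detection: fluorescence microscopy of fixed cells, scored by eye / Replicates: duplicate wells per compound dose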

Chain of G-protein coupled receptor 55 (Homo sapiens) (Q9Y2T6 whole entry, looked up): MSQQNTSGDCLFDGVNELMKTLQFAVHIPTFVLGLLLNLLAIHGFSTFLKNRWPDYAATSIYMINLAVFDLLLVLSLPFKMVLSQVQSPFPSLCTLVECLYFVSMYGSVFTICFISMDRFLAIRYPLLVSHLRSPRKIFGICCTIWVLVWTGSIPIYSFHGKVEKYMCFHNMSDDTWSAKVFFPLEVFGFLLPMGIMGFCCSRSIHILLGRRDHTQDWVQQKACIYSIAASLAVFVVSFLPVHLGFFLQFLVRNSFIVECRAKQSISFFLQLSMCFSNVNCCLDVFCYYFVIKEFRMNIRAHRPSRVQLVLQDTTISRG

Structure (SMILES)	outcome
Cc1cccc(N2CCN(C(=O)c3cc(S(=O)(=O)N(C)C)ccc3N3CCCC3)CC2)c1C	active; +++
CC(C)Oc1ccc(S(=O)(=O)N2CCOCC2)cc1NC(=O)c1ccc(N2CCCC2=O)cc1	active; +++
CCCN(CCC)Cc1c(C(=O)NN=Cc2c[nH]c3ccccc23)nnn1-c1nonc1N	active; +++
CN(C)S(=O)(=O)c1ccc(N2CCCC2)c(C(=O)N2CCN(c3ccc([N+](=O)[O-])cc3)CC2)c1	active; +++
COc1ccccc1/C=C/C(=O)NC(=S)Nc1ccc(S(=O)(=O)N(C)c2ccccc2)cc1	active; +++
COc1ccc(S(=O)(=O)N2CCOCC2)cc1NC(=O)c1cc2c(s1)CCCC2	active; +++

The remaining lines, values ahead:

outcome	Structure (SMILES)
active; +++	Cc1occc1C(=O)Nc1ccc(OCc2ccccc2)cc1
active; +++	COc1ccc(-c2csc(NC(=O)CSc3nnc4c(C)cc5ccccc5n34)n2)cc1
active; +++	COc1ccc2cc(C)c3nnc(SCC(=O)Nc4nc(-c5ccc(F)cc5)cs4)n3c2c1
